According to publication PMC8162271 (Chemical Science, 2020):

Key:
[1] = Trolox equivalent antioxidant capacity; details: TEAC assay, result in words
Method in brief: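 Radical quenching was measured with the cationic radical of 2,2′-azino-bis(3-ethylbenzthiazoline-6-sulphonic acid) as substrate, in EtOH at 25 °C. Absorbance was read at 734 nm, and capacity is expressed relative to the vitamin E analog Trolox as Trolox equivalents.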

[2] = molecular target: Electrophorus electricus AChE (eeAChE) (Electrophorus electricus, UniProt O42275); assay: AChE activity assay; assay type: biochemical; details: for inhibition of the activity of AChE: eeAChE, result in words; for IC50: AChE IC50, eeAChE, fluorometric assay
Chain of Electrophorus electricus AChE (eeAChE) (O42275 24-633): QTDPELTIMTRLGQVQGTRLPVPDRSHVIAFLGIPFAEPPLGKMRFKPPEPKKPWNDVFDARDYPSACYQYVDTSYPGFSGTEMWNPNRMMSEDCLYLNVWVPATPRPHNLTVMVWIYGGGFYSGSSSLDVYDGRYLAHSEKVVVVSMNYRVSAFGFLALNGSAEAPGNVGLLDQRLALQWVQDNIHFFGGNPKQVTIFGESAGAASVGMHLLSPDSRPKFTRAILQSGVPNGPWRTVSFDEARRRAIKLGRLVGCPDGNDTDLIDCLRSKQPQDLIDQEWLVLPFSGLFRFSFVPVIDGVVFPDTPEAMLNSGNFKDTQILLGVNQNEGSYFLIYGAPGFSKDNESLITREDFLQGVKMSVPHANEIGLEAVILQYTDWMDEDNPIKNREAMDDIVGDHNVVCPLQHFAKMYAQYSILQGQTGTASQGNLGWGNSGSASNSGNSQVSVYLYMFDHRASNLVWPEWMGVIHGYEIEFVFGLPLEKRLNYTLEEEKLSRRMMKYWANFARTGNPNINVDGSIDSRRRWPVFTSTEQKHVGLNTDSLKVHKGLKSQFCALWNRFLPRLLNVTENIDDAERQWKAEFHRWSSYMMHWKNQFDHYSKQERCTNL

metal-free Aβ42 = metal-free Aβ42 (Homo sapiens, UniProt P05067); assay: Aβ42 aggregation inhibition experiments; assay type: biochemical; details: [Aβ42] 25 μM, [flavonoid] 50 μM, pH 7.4, 37 °C, 24 h
Chain of metal-free Aβ42 (P05067 672-713): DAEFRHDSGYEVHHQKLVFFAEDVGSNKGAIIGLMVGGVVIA
Method in brief: (§1)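 Freshly prepared Aβ42 (25 μM), metal-free or with ZnCl2 (25 μM), incubated with test compound (50 μM) at pH 7.4, 37 °C, for 24 h with constant agitation. Species sizes were resolved by gel/Western blot probed with anti-Aβ antibody 6E10. Band intensities were quantified and normalized to the matching untreated control (ISample/IControl). Aggregate morphology was imaged by TEM.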

Cu(II)–Aβ42 = Cu(II)–Aβ42 (Homo sapiens, UniProt P05067); assay: Aβ42 aggregation inhibition experiments; assay type: biochemical; details: 24 h; for MW distribution of Aβ42 species by gel/Western blot: [Aβ42] 25 μM, [CuCl2] 25 μM, [flavonoid] 50 μM, pH 6.6, 37 °C; for morphology of Aβ42 aggregates by TEM: Cu(II)–Aβ42, [flavonoid] 50 μM
Chain of Cu(II)–Aβ42 (P05067 672-713): as above

Zn(II)–Aβ42 = Zn(II)–Aβ42 (Homo sapiens, UniProt P05067); assay: Aβ42 aggregation inhibition experiments; assay type: biochemical; details: 24 h; for MW distribution of Aβ42 species by gel/Western blot: [Aβ42] 25 μM, [ZnCl2] 25 μM, [flavonoid] 50 μM, pH 7.4, 37 °C; for morphology of Aβ42 aggregates by TEM: Zn(II)–Aβ42, [flavonoid] 50 μM
Chain of Zn(II)–Aβ42 (P05067 672-713): as above
Method in brief: as §1

[3] = molecular target: preformed metal-free Aβ42 aggregates (Homo sapiens, UniProt P05067); assay: Aβ42 disaggregation experiments; assay type: biochemical; details: preformed aggregates (24 h) then [flavonoid] 50 μM 24 h, pH 7.4
Chain of preformed metal-free Aβ42 aggregates (P05067 672-713): as above
Method in brief: (§2)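 Aβ42 (25 μM), with or without metal ions, was pre-incubated for 24 h to form aggregates, then exposed to test compound for a further 24 h. Species sizes were analysed by gel/Western blot with anti-Aβ antibody 6E10. Band intensities were quantified as a ratio to the matching control (ISample/IControl). Morphology was examined by TEM.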

[4] = molecular target: preformed Cu(II)–Aβ42 aggregates (Homo sapiens, UniProt P05067); assay: Aβ42 disaggregation experiments; assay type: biochemical
Chain of preformed Cu(II)–Aβ42 aggregates (P05067 672-713): as above
Method in brief: as §2

Interaction with Cu = assay type: physicochemical; details: UV-Vis; indicative of oxidation
Method in brief: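 UV-Vis absorption spectra of test compound (25 μM) recorded with CuCl2 at 0, 12.5, 25, 50 and 125 μM. Medium was 20 mM HEPES, pH 6.6, 150 mM NaCl, or EtOH for some compounds. Additional spectra were taken after adding 0.5, 1 and 2 equiv of CuCl2.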

[5] = molecular target: preformed Zn(II)–Aβ42 aggregates (Homo sapiens, UniProt P05067); assay: Aβ42 disaggregation experiments; assay type: biochemical
Chain of preformed Zn(II)–Aβ42 aggregates (P05067 672-713): as above
Method in brief: as §2

Row | Structure (SMILES) | radical scavenging activity, compared to Trolox [1] | inhibition of the activity of AChE [2] | MW distribution of Aβ42 species by gel/Western blot (metal-free Aβ42) | MW distribution of Aβ42 species by gel/Western blot (Cu(II)–Aβ42) | MW distribution of Aβ42 species by gel/Western blot (Zn(II)–Aβ42) | MW distribution of Aβ42 species by gel/Western blot [3] | IC50 [2] [nM] | morphology of Aβ42 aggregates by TEM (Cu(II)–Aβ42) | morphology of Aβ42 aggregates by TEM (Zn(II)–Aβ42) | morphology of preformed aggregates by TEM [4] | absorption band at ca. 400–440 nm at greater Cu(II) concentrations (Interaction with Cu) | morphology of preformed aggregates by TEM [5]
1 | O=c1cc(-c2ccc(O)cc2)oc2cc(O)cc(O)c12 [Api, Apigenin] | negligible | not inhibited | did not exhibit significant reactivity | did not exhibit significant reactivity | did not exhibit significant reactivity | did not exhibit notable reactivity | – | – | – | – | – | –
2 | O=c1cc(-c2ccccc2)oc2cc(O)cc(O)c12 [Chr, chrysin] | negligible | not inhibited | did not exhibit significant reactivity | did not exhibit significant reactivity | did not exhibit significant reactivity | did not exhibit notable reactivity | – | – | – | – | – | –
3 | O=c1c(O)c(-c2ccccc2)oc2cccc(O)c12 [DHF, 3,5-dihydroxyflavone] | – | – | did not exhibit significant reactivity | did not exhibit significant reactivity | did not exhibit significant reactivity | did not exhibit notable reactivity | > 2000 | – | – | – | – | –
4 | O=c1c(-c2ccccc2)coc2cc(O)cc(O)c12 [DHIF, 5,7-dihydroxyisoflavone] | negligible | – | did not exhibit significant reactivity | did not exhibit significant reactivity | did not exhibit significant reactivity | did not exhibit notable reactivity | – | – | – | – | – | –
5 | O=c1c(O)c(-c2ccccc2)oc2cc(O)cc(O)c12 [Gal, galangin] | – | – | did not exhibit significant reactivity | did not exhibit significant reactivity | did not exhibit significant reactivity | did not exhibit notable reactivity | – | did not significantly alter the morphologies | fibrillar aggregates similar to those from the compound-free Zn(II)–Aβ42 sample | – | – | –
6 | O=c1c(-c2ccc(O)cc2)coc2cc(O)cc(O)c12 [Gen, genistein] | – | – | did not exhibit significant reactivity | did not exhibit significant reactivity | did not exhibit significant reactivity | did not exhibit notable reactivity | – | – | – | – | – | –
7 | O=c1cc(-c2ccccc2)oc2cccc(O)c12 [HF, 5-hydroxyflavone] | negligible | not inhibited | did not exhibit significant reactivity | did not exhibit significant reactivity | did not exhibit significant reactivity | did not exhibit notable reactivity | > 2000 | did not significantly alter the morphologies | fibrillar aggregates similar to those from the compound-free Zn(II)–Aβ42 sample | – | – | –
8 | O=c1c(-c2ccccc2)coc2cccc(O)c12 [HIF, 5-hydroxyisoflavone] | negligible | not inhibited | did not exhibit significant reactivity | did not exhibit significant reactivity | did not exhibit significant reactivity | did not exhibit notable reactivity | – | – | – | – | – | –
9 | O=c1c(O)c(-c2ccc(O)cc2)oc2cc(O)cc(O)c12 [Kae, kaempferol] | – | – | did not significantly influence | increased the signal in the range of ca. 7–50 kDa | did not significantly influence | did not impact | – | amorphous assemblies distinct from native Aβ42 fibrils | fibrillar aggregates similar to those from the compound-free Zn(II)–Aβ42 sample | a mixture of amorphous aggregates and thinner chopped fibrils | diminished | –
10 | O=c1cc(-c2ccc(O)c(O)c2)oc2cc(O)cc(O)c12 [Lut, luteolin] | – | – | minor change | increased the signal in the range of ca. 7–50 kDa | altered the aggregation of Zn(II)–Aβ42, resulting in diverse MW distributions from ca. 15 to 50 kDa | did not impact | – | decreased the degree of branching in the fibrils | thinner chopped fibrils | a mixture of amorphous aggregates and thinner chopped fibrils | – | –
11 | O=c1c(-c2ccc(O)c(O)c2)coc2cc(O)cc(O)c12 [Oro, orobol] | – | – | minor change | significantly decreased the band intensity of the entire range (7–270 kDa) | altered the aggregation of Zn(II)–Aβ42, resulting in diverse MW distributions from ca. 15 to 50 kDa | very mildly varied the MW distribution | – | thinner and shorter aggregates | thinner chopped fibrils | a mixture of amorphous aggregates and thinner chopped fibrils | – | shorter fibrils
12 | O=c1c(O)c(-c2ccc(O)c(O)c2)oc2cc(O)cc(O)c12 [Que, Quercetin] | – | – | minor change | increased the smearing band intensity at ca. 7–270 kDa | altered the aggregation of Zn(II)–Aβ42, resulting in diverse MW distributions from ca. 15 to 50 kDa | very mildly varied the MW distribution | – | significantly shorter fibrillar aggregates | thinner chopped fibrils | a mixture of amorphous aggregates and thinner chopped fibrils | diminished | shorter fibrils
